In brackets after ≈: the same amount, converted by molar mass. Activity calls are given as the source filed them. The rule behind the calls is not given here. Bridge positions count the residues as written; N and C are the ends. Square brackets hold non-standard residues; d marks the D form. Peptide text beside a SMILES is read from it. Dab = NCC[C@H](N)C(=O)O
Columns and labels:
Escherichia coli [1] = experiment: Antimicrobial activity against Escherichia coli OC2605 by broth microdilution method; assay type: functional
Procedure, shortened: (§1)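 CLSI broth microdilution MIC; strains from the sponsor's in-house collection.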

Enterococcus faecium = experiment: Antimicrobial activity against Enterococcus faecium OC3312 by broth microdilution method; assay type: functional
Procedure, shortened: (§2)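 MICs by CLSI broth microdilution. Where polymyxin B nonapeptide was included, it was present at 2 μg/ml alongside the test compound.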

Escherichia coli [2] = experiment: Antimicrobial activity against Escherichia coli OC9040 by broth microdilution method; assay type: functional; procedure, shortened: as §2
Staphylococcus aureus [3] = experiment: Antimicrobial activity against methicillin-resistant Staphylococcus aureus OC2878 by broth microdilution method; assay type: functional; procedure, shortened: as §1
Escherichia coli [4] = experiment: Antimicrobial activity against LPS-deffective Escherichia coli OC2530 by broth microdilution method; assay type: functional; procedure, shortened: as §2
Staphylococcus aureus [5] = experiment: Antimicrobial activity against Staphylococcus aureus ATCC 29213 by broth microdilution method; assay type: functional; procedure, shortened: as §2
Staphylococcus aureus [6] = experiment: Antimicrobial activity against methicillin-resistant Staphylococcus aureus OC3726 by broth microdilution method; assay type: functional; procedure, shortened: as §1
Staphylococcus aureus [7] = experiment: Antimicrobial activity against Staphylococcus aureus OC4172 by broth microdilution method; assay type: functional; procedure, shortened: as §2
Enterococcus faecalis = experiment: Antimicrobial activity against Enterococcus faecalis ATCC 29212 by broth microdilution method; assay type: functional; procedure, shortened: as §2
Escherichia coli [8] = experiment: Antimicrobial activity against Escherichia coli ATCC 25922 by broth microdilution method; assay type: functional; procedure, shortened: as §2
Staphylococcus aureus [9] = experiment: Bacteriostatic activity against Staphylococcus aureus ATCC 29213 at 2 times MIC; assay type: functional, organism-based
Escherichia coli [10] = experiment: Inhibition of LPS-deficient Escherichia coli OC2530 MurF assessed as UDP-MurNAc-pentapeptide product level at 2 times MIC by HPLC (reference value: 1 mAU)
Escherichia coli [11] = experiment: Antimicrobial activity against LPS-deffective Escherichia coli OC2530 assessed as cell aggregation at 0.5 times MIC by light microscopy relative to untreated control; assay type: functional, organism-based
Procedure, shortened: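 Cells were fixed on a glass slide under a coverslip and viewed by light microscopy at ×100/×1.25 oil immersion. Representative images were taken.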

Escherichia coli [12] = experiment: Inhibition of LPS-deficient Escherichia coli OC2530 MurF harboring pASK plasmid assessed as UDP-MurNAc-pentapeptide product level at 2 times MIC by HPLC (Rvb =880 +/- 17 mAU)
Procedure, shortened: (§3)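 Compound added at 2× MIC from 500× stock (DMSO control). After 30 min, muropeptides extracted and quantified by HPLC peak area (mAU); representative of two independent experiments.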

Escherichia coli [13] = experiment: Inhibition of LPS-deficient Escherichia coli OC2530 MurF harboring pASK plasmid assessed as UDP-MurNAc-tripeptide substrate level at 2 times MIC by HPLC (reference value: 63 +/- 4 mAU); procedure, shortened: as §3
Escherichia coli [14] = experiment: Inhibition of LPS-deficient Escherichia coli OC2530 MurF harboring pMurF plasmid assessed as UDP-MurNAc-pentapeptide product level at 2 times MIC by HPLC (reference value: 2674 +/- 696 mAU); procedure, shortened: as §3
Escherichia coli [15] = experiment: Inhibition of LPS-deficient Escherichia coli OC2530 MurF harboring pMurF plasmid assessed as UDP-MurNAc-tripeptide substrate level at 2 times MIC by HPLC (reference value: 220 +/- 65 mAU); procedure, shortened: as §3
Escherichia coli [16] = experiment: Antimicrobial activity against LPS-deffective Escherichia coli OC2530 harboring pMurF plasmid by broth microdilution method in presence of chloramphenicol; assay type: functional
Procedure, shortened: (§4)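 CLSI broth microdilution MIC for OC2530 carrying plasmid (empty pASK or pMurF). Medium contained chloramphenicol 3 μg/ml to keep the plasmid and AHT 100 ng/ml to induce MurF expression.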

Escherichia coli [17] = experiment: Inhibition of LPS-deficient Escherichia coli OC2530 MurF assessed as UDP-MurNAc-tripeptide substrate level at 2 times MIC by HPLC (reference value: 1 mAU)
Escherichia coli [18] = experiment: Bactericidal activity against LPS-deffective Escherichia coli OC2530 at 2 times MIC by CFU quantitation
Staphylococcus aureus [19] = experiment: Inhibition of Staphylococcus aureus ATCC 29213 MurF assessed as UDP-MurNAc-tripeptide substrate level at 2 times MIC by HPLC (reference value: 1 mAU)
Procedure, shortened: (§5)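 After 30 min, muropeptides were extracted and quantified by HPLC peak area, normalized to the control. The HPLC detection limit was 12 mAU. Results are representative of two independent experiments.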

Escherichia coli [20] = experiment: Antimicrobial activity against LPS-deffective Escherichia coli OC2530 harboring pASK plasmid by broth microdilution method in presence of chloramphenicol; assay type: functional; procedure, shortened: as §4
Staphylococcus aureus [21] = experiment: Inhibition of Staphylococcus aureus ATCC 29213 MurF assessed as UDP-MurNAc-pentapeptide product level at 2 times MIC by HPLC (reference value: 1 mAU); procedure, shortened: as §5

SMILES | MIC (Escherichia coli [1]) [µg/mL] | MIC (Enterococcus faecium) [µg/mL] | MIC (Escherichia coli [2]) [µg/mL] | MIC (Staphylococcus aureus [3]) [µg/mL] | MIC (Escherichia coli [4]) [µg/mL] | MIC (Staphylococcus aureus [5]) [µg/mL] | MIC (Staphylococcus aureus [6]) [µg/mL] | MIC (Staphylococcus aureus [7]) [µg/mL] | MIC (Enterococcus faecalis) [µg/mL] | MIC (Escherichia coli [8]) [µg/mL] | further results
CC(C)C[C@@H]1NC(=O)[C@@H](Cc2ccccc2)NC(=O)[C@H](CCN)NC(=O)[C@@H](NC(=O)[C@H](CCN)NC(=O)[C@@H](N)[C@@H](C)O)CCNC(=O)[C@H]([C@@H](C)O)NC(=O)[C@H](CCN)NC(=O)[C@H](CCN)NC1=O [POLYMYXIN B NONAPEPTIDE] (H-T[Dab][Dab][Dab][dF]L[Dab][Dab]T; lactam 3-C) | 32 (≈ 33.2 µM) | > 64 | 64 (≈ 66.4 µM) | > 64 | 16 (≈ 16.6 µM) | > 64 | > 64 | > 64 | > 64 | 64 (≈ 66.4 µM) | –
N[C@@H]1CONC1=O [CYCLOSERINE] | 16 (≈ 157 µM) | 64 (≈ 627 µM) | 32 (≈ 313 µM) | 64 (≈ 627 µM) | 64 (≈ 627 µM) | 32 (≈ 313 µM) | 32 (≈ 313 µM) | 32 (≈ 313 µM) | 128 (≈ 1250 µM) | 32 (≈ 313 µM) | Activity (Staphylococcus aureus [9]): Active; Activity (fold of control) (Escherichia coli [10]): 0.12; Activity (Escherichia coli [11]): Active; Activity (Escherichia coli [12]): 146 mAU; Activity (Escherichia coli [13]): 2260 mAU; Activity (Escherichia coli [14]): 181 mAU; Activity (Escherichia coli [15]): 5090 mAU; MIC (Escherichia coli [16]): 64 µg/mL; Activity (fold of control) (Escherichia coli [17]): 30; Activity (Escherichia coli [18]): Active; Activity (fold of control) (Staphylococcus aureus [19]): > 100; MIC (Escherichia coli [20]): 64 µg/mL; Activity (fold of control) (Staphylococcus aureus [21]): 0.33
